Here are results for two molecules from paper PMC2897717 (Journal of cerebral blood flow and metabolism : official …, 2009).

Each structure is given as a SMILES string.

One series relates to dopamine D2/D3 receptors. Kind of series: Multiple-injection. It counts as in vivo, rhesus monkey (Macaca mulatta).
A short description of another series: Multiple-injection. Type of series: in vivo, rhesus monkey (Macaca mulatta). Put shortly:
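Three labeled/unlabeled radioligand injections were given i.v. in 0.9% NaCl within a session under 3 hours, with no decay correction. The model used K1, k2, fNDkon, koff and Bmax shared across injections, with molar arterial parent plasma as input and a blood-volume term. Levenberg–Marquardt fitting was run per ROI and across regions. Cerebellum was fitted as 1CM [K1,k2] or 2CM [K1,k2,Bmax] with fNDkon and koff fixed from other regions.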

The conditions of series [1]: baboon, MI experiments; ref Delforge et al, 1999; cited from earlier work.
Where [2] appears, read: averaged across all brain regions.

Regarding `C=CCN1CCC[C@H]1CNC(=O)c1cc(CCCF)cc(OC)c1OC` [^18F-fallypride, (S)-N-[(1-allyl-2-pyrrolidinyl)methyl]-5 (3-[18F]fluoropropyl) 2,3-dimethoxybenzamide], the “Estimated maximum receptor occupancy, injection 1” value is on record as 13% in the series on dopamine D2/D3 receptors (experiment M1a, m1 2.0 nmol) and 12% in the series with dopamine D2/D3 receptors (experiment M2a, m1 0.7 nmol). Further, the “Estimated maximum receptor occupancy, injection 2” value in the series on dopamine D2/D3 receptors (experiment M1a, m2 13.1 nmol) was 64%; with dopamine D2/D3 receptors (experiment M2a, m2 10.6 nmol), 77%. Further, the “Estimated maximum receptor occupancy, injection 3” value in the series with dopamine D2/D3 receptors (experiment M1a, m3 100 nmol) was 98%. Also, the “K1, mean” value in “Multiple-injection” (setting [2]) came to 0.48 ± 0.15 mL/cm^3/min. For the same molecule, the “k2, tissue-to-plasma efflux constant, mean” value in the series “Multiple-injection” (setting [2]) is 0.54 ± 0.10 min⁻¹. In addition, the “ND distribution volume (VND = K1/k2)” value in “Multiple-injection” (from mean K1 and k2) came out at 0.9 mL/cm^3.
In the case of `CCN1CCCC1CNC(=O)c1cc([76Br])cc(OC)c1OC` (stereo not drawn) [^76Br-FLB457], in series [1], the VND is given as 0.35 mL/cm^3.
